# Source: PubChem BioAssay (several laboratories)
# Mdm2 MdmX PPI – inhibitors of human Mdm2-MdmX association, primary screen, cell-based, luminescence, split luciferase, SaOS-2, uHTS; Protein Mdm4 (Homo sapiens) + E3 ubiquitin-protein ligase Mdm2 (Homo sapiens), …; SaOS-2 split-luciferase Mdm2/MdmX complementation; inhibition, % at 8 µM; 330,000 compounds, 3% hits;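 active = inhibition of at least 50% at 8 µM in the primary screen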
# UPR CHOP act – activators of apoptotic CHOP UPR arm, primary screen, cell-based, CHO-CHOP luciferase reporter, luminescence, uHTS | UPR activation; percent of tunicamycin response over DMSO baseline | 330,000 compounds, 0.34% hits | activation, % at 10 µM;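 active = at 10 µM dose, activation of 40% or more, normalized to positive control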;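 note: 100% = tunicamycin at 10 µg/mL and 0% = DMSO alone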
#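 Test system: CHO-CHOP cells, stable luciferase reporter of PERK-eIF2a-CHOP signalling | Quantity: 500 CHO-CHOP cells per well | Buffer or medium: F12 plus 10% serum | Compound dosing: 10 µM single point, 0.5% DMSO | Schedule: 6 h compound treatment, 37 °C | Signal: Luciferase luminescence | Control set: Tunicamycin high control, DMSO low control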
# Dynein cargo inh – inhibitors of GR-EGFP nuclear translocation, primary screen, dynein cargo transport inhibitor project, imaging, high-content, 3617.4 mouse cells. z-score, hits read low. 220,000 compounds, 0.47% hits. AID 1381, 2008. test concentration mostly 20 µM; stimulated with dexamethasone, 1 µM; stronger effect = lower value;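 active = plate z-score of nuclear minus cytoplasmic receptor signal below a set negative limit, without overly bright fluorescence or cell loss, cut at about -3.5 in these data, passing the limit was not always enough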;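 note: z-score of nuclear minus cytoplasmic ring GR-EGFP intensity difference per well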
#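 Medium: Induction medium lacking tetracycline, stripped serum | Probe or stimulus: 1.0 µM final dexamethasone stimulus | Schedule: 48 h induction, then 1 h compound, then 30 min agonist, 37 °C | Signal: Automated 10x imaging of fixed Hoechst-stained cells | Evaluation: Per-cell GR-EGFP intensity, nucleus versus surrounding cytoplasmic ring, well-averaged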
# Beta2AR agonist – beta2AR agonists driving receptor internalization, primary screen, cell-based, FAP fluorogen, flow cytometry | response, % (concentration not given with the values) | Beta-2 adrenergic receptor (Homo sapiens), P07550 | Am2.2-beta2AR cells | 340,000 compounds, 0.43% hits;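 active = response above a set limit, near 3 SD of response in nonfluorescent compounds, cut at about 42% in these data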
# XBP1 UPR activ – activators of adaptive XBP1 UPR arm, primary screen, cell-based, CHO-XBP1 luciferase reporter, luminescence, uHTS | 330,000 compounds, 0.33% hits | AID 463104, 2010 | activation, % at 20 µM | IRE1-XBP1 UPR activation; percent of tunicamycin response, DMSO as zero;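 active = versus positive control, 20 µM dose yields 30% or more activation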;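 note: 100% = tunicamycin at 10 µg/mL and 0% = DMSO only wells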
#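 Material: CHO-XBP1 cells stably carrying IRE1-XBP1-driven luciferase reporter / Amount: 1000 cells per well / Compound: 20 µM, 1% DMSO / Times: 6 h treatment, 37 °C / Detection: luciferase luminescence / Measure: % activation of reporter signal versus tunicamycin and DMSO controls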
# MDM2 E3 inh – MDM2-luciferase reporter signal enhancers, primary screen, MDM2 E3 ligase inhibitor project, cell-based, luminescence, 1536-well; signal enhancement, % at 5 µM; E3 ubiquitin-protein ligase Mdm2 (Homo sapiens), Q00987; cell-based MDM2 ubiquitination luciferase reporter, 2 h; 0 = plate control, 100 = twice control, blank-subtracted; 210,000 compounds, 0.11% hits;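 active = signal enhancement of 30% or more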;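 note: luminescence tracks abundance of the self-degrading MDM2-luciferase fusion protein; higher signal means inhibition of MDM2 E3 ligase activity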
# Target sequence (Q00987 whole entry, looked up, the tested form may be a part): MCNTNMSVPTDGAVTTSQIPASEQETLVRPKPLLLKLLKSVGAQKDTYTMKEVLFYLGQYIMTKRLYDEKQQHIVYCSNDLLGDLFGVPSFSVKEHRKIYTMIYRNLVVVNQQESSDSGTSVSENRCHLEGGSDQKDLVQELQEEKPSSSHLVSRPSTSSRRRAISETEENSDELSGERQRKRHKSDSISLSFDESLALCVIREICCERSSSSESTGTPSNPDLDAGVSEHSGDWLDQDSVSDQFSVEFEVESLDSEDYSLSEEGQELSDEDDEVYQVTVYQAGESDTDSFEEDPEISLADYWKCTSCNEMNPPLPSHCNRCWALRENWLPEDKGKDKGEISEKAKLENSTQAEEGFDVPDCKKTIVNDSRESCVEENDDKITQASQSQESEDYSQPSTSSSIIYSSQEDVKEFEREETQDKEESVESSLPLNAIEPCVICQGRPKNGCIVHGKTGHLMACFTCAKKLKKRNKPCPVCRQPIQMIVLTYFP
#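 Test system: stable mammalian line carrying autodegrading MDM2–luciferase fusion reporter; quantity: 2000 cells in each well; times: 4 h cell settling then 2 h compound exposure, 37 °C; detection: luminescence with SteadyLite reagent, 15 min at room temperature; evaluation: percent signal gain over controls, blank-subtracted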
# Mdm2 MdmX conf – Mdm2-MdmX complex disruptors, retested hits, confirmation, luminescence, single concentration | shares compounds with Mdm2 MdmX PPI | Mdm2-MdmX binding, luminescent assay | inhibition, % at 8 µM | 10,000 compounds, 55% hits | AID 489028, 2010; in the data active = inhibition above about 40%
# Full FLuc ctr – full-length luciferase signal inhibition, confirmation, counter-screen for Mdm2/MdmX interaction inhibitor project, cell-based, single concentration, SaOS-2 | shares compounds with Mdm2 MdmX PPI | SaOS-2 full-length luciferase counterscreen, luminescence | inhibition, % at 8 µM | 6,200 compounds, 77% hits | AID 504607, 2011;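 active = mean inhibition at 8 µM reaching about 37%, which flags the compound as non-specific, limit read from the data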;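 note: p53-null SaOS-2 cells with luciferase driven by a doxycycline-inducible promoter; compound on cells about two nights before reading with doxycycline added after day one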
# Starred values were filed as active, the others as inactive; · = no result shown. A selection: hits, their analogues and other compounds. The true share with any hit is near 3.7%.
SMILES,Mdm2 MdmX PPI,UPR CHOP act,Dynein cargo inh,Beta2AR agonist,XBP1 UPR activ,MDM2 E3 inh,Mdm2 MdmX conf,Full FLuc ctr
CC(C)=CCC/C(C)=C/CNC(=O)CC1C[C@H](C(=O)N(C(C)C)C(C)C)[C@@]2(C)c3[nH]c4ccccc4c3CCN2C1=O (stereo partly specified),53*,6,·,5,10,·,-10,·
CCN(CC)c1ccc(-c2nn3c(-c4n[nH]c5c4CCC5)nnc3s2)cc1,51*,1,0.51,-5,30,-11,59*,102*
C[C@@]12C(=O)OC(=O)[C@]1(C)C1CCC2O1,99*,101*,·,81*,-1,·,93*,52*
COc1ccccc1NC(=O)Cn1nnc(-c2ccccc2NS(=O)(=O)c2ccccc2)n1,12,3,0.98,-2,-1,·,·,·
CCN(CC)S(=O)(=O)c1ccc(N2CC(C(=O)NC3(C)CCS(=O)(=O)C3)CC2=O)cc1 (stereo unspecified),-34,-4,·,0,-3,·,·,·
CSc1nnc(-c2ccc(NC(N)=S)cc2)o1,-5,1,-0.047,2,-3,-5,·,·
Cc1ccc(-c2ccc([C@H]3[C@@H]4C=CCC[C@@]4(C)C(=O)N3Cc3ccccc3)c(F)c2)cc1,39,0,0.87,8,-1,-2,·,·
CC(C)(C)OC(=O)C[C@@H]1C/C=C\C[C@H](CC(=O)NCCO)C(=O)N2CCC[C@@H]2COC1=O,1,-2,·,2,0,·,·,·
Cc1ccc(Cn2c(SCC(C)C)nc3c2c(=O)[nH]c(=O)n3C)cc1,60*,-1,-0.93,-1,6,-13,29,·
O=C(Oc1c(CN2CCOCC2)cc(Cl)c2cccnc12)c1cccs1,65*,-1,-1.2,-3,14,-4,43*,43*
O=C(CN1C(=O)c2ccccc2S1(=O)=O)c1ccc(O)c(O)c1,56*,-1,-0.57,-2,3,7,55*,74*
COC(=O)c1sc2nc(SCC(=O)N(C)c3ccccc3)n(N)c(=O)c2c1C,56*,-1,0.7,-4,1,-7,8,·
O=C(Nc1ccc(Cl)cn1)c1ccccc1[N+](=O)[O-],17,1,-0.78,-13,-1,-3,·,·
C=CCNC(=S)NNC(=O)CCC(O)CCCCC (stereo unspecified),54*,-3,0.55,-4,-4,-11,-8,·
N/C(=N\OC(=O)c1ccc(Cl)cc1Cl)c1ccc(Cl)cc1,53*,1,1.9,9,-8,-65,50*,146*
COc1ccc(-c2cc(N)n(S(=O)(=O)c3ccc(C)cc3)n2)c(OC)c1,-6,1,-0.31,1,-3,-10,·,·
COc1ccc(-c2csc(N3CCN(c4cc(C)nc5ccccc45)CC3)n2)cc1OC,96*,2,1.1,35,9,-17,58*,74*
Cc1cccc(CSC(Nc2ccc(F)cc2)=C(C#N)C#N)c1,94*,3,-1,10,0,4,89*,50*
COc1ccc(C(=O)CN2Cc3ccccc3C2=N)cc1,-144,7,-0.014,3,1,-11,·,·
COc1ccc(NC(=O)c2c(-c3ccccc3Cl)noc2C)c(OC)c1,-7,5,-0.13,3,-2,-16,·,·
O=C(CN1C(=O)NC(c2ccc(F)cc2)C1=O)NC1CCCCC1 (stereo unspecified),-9,2,·,-1,1,·,·,·
COc1ccc(CCNC(=O)C2CC(O)CN2S(=O)(=O)c2ccc(Cl)cc2)cc1OC (stereo unspecified),24,-2,·,0,-1,·,·,·
N#CCc1nn(Cc2ccc(F)cc2)c(=O)c2ccccc12,20,2,·,-9,-1,·,·,·
CCCCn1c(CCc2ccccc2)nc2cc3[nH]c(=O)c(C(C)C)nc3cc21,51*,0,·,-1,10,·,12,·
Cn1nc(-c2ccc(N3CCOCC3)c(NS(=O)(=O)c3ccccc3)c2)c2ccccc2c1=O,65*,1,2,0,9,-19,31,·
SMILES,Mdm2 MdmX PPI,UPR CHOP act,Dynein cargo inh,Beta2AR agonist,XBP1 UPR activ,MDM2 E3 inh,Mdm2 MdmX conf,Full FLuc ctr
CN1CCN(C(CNC(=O)c2ccc(Br)o2)c2ccc(F)cc2)CC1 (stereo unspecified),9,0,·,-13,-1,·,·,·
O=S(=O)(c1cccc(Cn2nnc(-c3ccccc3)n2)c1)N1CCOCC1,-3,1,·,-6,-2,·,·,·
Cc1cc(C2=NNC(=NC3CC3)SC2)c(C)n1-c1ccccc1F,99*,-12,-2,-14,-7,-91,99*,12
CCn1cc(C(=O)N[C@@H](CCSC)C(=O)NCCCOC)c(=O)c2cc3c(cc21)OCO3,16,-1,·,-3,-1,·,·,·
CCc1cc(=O)oc2cc3occ(-c4ccc(OC)c(F)c4)c3cc12,64*,5,-0.69,12,6,0,74*,62*
NC(=S)N=Nc1c(O)n(CCCl)c2ccc(Br)cc12,25,1,-0.67,-11,8,-15,·,·
Cc1cc(C)c(-c2csc(NC(=O)C3=COCCO3)n2)cc1C,1,4,·,3,5,·,·,·
COc1ccccc1NC(=S)N=Nc1c(O)[nH]c2ccc(Br)cc12,70*,9,-0.37,0,5,-8,75*,57*
COC(=O)Cc1cc(=O)n2c(nc3ccccc32)[nH]1,·,·,·,3,·,·,·,·
CCOc1ccc(/C=C/C(=O)c2cc(Br)ccc(=O)c2O)cc1,·,·,-1.1,15,·,16,·,·
